The values that follow come from ChEMBL document CHEMBL4513216, “Probing the Open Global Health Chemical Diversity Library for Multistage-Active Starting Points for Next-Generation Antimalarials” (ACS Infect Dis, 2020).

The series is described as follows: Toxicity liver stage against HepG2, at 10uM. Also on record: test concentration 10 uM, cell line HepG2-A16-CD81EGFP. It is filed as cell-based. The note with it: human, HepG2-A16-CD81EGFP cells; read-out: INHIBITION
Put shortly: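 Uninfected HepG2-A16-CD81EGFP cells, 3 × 10^3 per well, 1536-well, plated on prespotted compound at 10 μM final, parasite-free screening media added to match infected plates; puromycin 10 μM positive, DMSO 0.5% negative; run in parallel with 48 h PbLuc assay at 37 °C, 5% CO2; viability by CellTiter-Glo luminescence, normalized to controls.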
`COc1ccc([C@@H]2CN(c3cc(C(=O)O)ccn3)C[C@H]2N(C)C)cc1`: the cytotoxicity at 10 µM was found to be 10.3%.
In the case of `CC(Cc1ccc(Cl)cc1)NC(=O)Nc1cnn(CC(N)=O)c1` (stereo unspecified) it was -5.86%.
For `Cn1ccc(C(=O)N2CCC3(CC2)CC(Nc2cnccn2)CO3)n1` (stereo unspecified), the cytotoxicity at 10 µM was found to be 4.35%.
Consider `Cc1cccc(C)c1NC(=O)c1n[nH]c(-n2cnnc2)n1`, for which the cytotoxicity at 10 µM is -10.6%.
The result for `Clc1cnccc1N1CCCOCC1` reads -0.625%; that for `Cn1cc(CN2CC(C(=O)Nc3ccccc3)C3(CCOCC3)C2)cn1` (stereo unspecified), -1.96%.
The result for `Cc1ccc(CCNC(=O)NC2CCN(CC(F)(F)F)C2=O)cn1` (stereo unspecified) reads 4.75%; that for `CNS(=O)(=O)c1ccc(CNC(=O)c2cc(-c3ccccn3)no2)cc1`, -11.4%; that for `CCc1noc(Cn2c(=O)c3c(C(F)(F)F)cc(C)nc3n2C)n1`, -3.44%.
The result for `CCc1ncc(CNCc2cccnc2N(C)C)cn1` reads -2.62%; that for `O=C(Nc1ccccc1F)C1=NN(c2ccccc2)C(=O)CN1`, -13.2%.
In the case of `O=C(O)c1ccn(-c2ccccc2NC(=O)c2ccccc2Cl)n1`, the cytotoxicity at 10 µM is -161%.
As for `O=C(CCc1cccs1)N1CCc2[nH]nc(COc3ccccc3)c2C1`, the cytotoxicity at 10 µM worked out at 0.621%.
With `CCN(c1ccc(C(=O)NCc2ccnc(C)n2)cc1)C(C)C`, the cytotoxicity at 10 µM is -8.78%.
Regarding `NC(=O)NC(=O)CCN1CCCC1c1nc(C2CCCCC2)co1` (stereo unspecified), the cytotoxicity at 10 µM worked out at 5.33%.
The result for `CCN(Cc1ccccc1)C(=O)CN1CCCC(Cn2cncn2)C1` (stereo unspecified) reads 0.421%; that for `CCNC(=O)NC(=O)CN1CCC(c2c[nH]c3ccc(OC)cc23)CC1`, -12.9%; that for `COc1cccc(Cn2ncnc2CCC(C)N2CCN(C)CC2)c1` (stereo unspecified), -4.05%.
For the compound `c1cnc(N2CCC3(CN(CC4CCOC4)C3)C2)nc1` (stereo unspecified), the cytotoxicity at 10 µM is -5.77%.
In the case of `Cc1cc(C)n(C2CCCN(C(=O)CCOc3cccc(F)c3)C2)n1` (stereo unspecified), the cytotoxicity at 10 µM was -5.56%.
On to `O=C(NC1CCCC1)NC1CCc2[nH]c(=O)ccc2C1` (stereo unspecified), for which the cytotoxicity at 10 µM was 7.91%.
For the compound `CCN1C(=O)[C@H]2CN(CC(C)C)C[C@H]2C12CCN(S(C)(=O)=O)CC2`, the cytotoxicity at 10 µM was determined as 10.3%.
The result for `O=C(c1cscn1)N1CCC2(COc3ncccc3S(=O)(=O)N2)C1` (stereo unspecified) reads 7.22%; that for `CCS(=O)(=O)N1CC[C@]2(C[C@@H](OCC3CC3)CO2)C1`, -15.6%; that for `Cc1ccc(-c2cc(CNC(=O)N3CCCN(C)CC3)on2)cc1`, -5.19%.
In the case of `Cc1ncc2c(n1)CN(Cc1nc(Cc3ccccc3)no1)CC2`, the cytotoxicity at 10 µM was -12.4%.
`O=C(NC1CC1)[C@H]1C[C@H]2OCC[C@H]2N(Cc2ccc3ccccc3n2)C1`: the cytotoxicity at 10 µM was -62.6%.
Regarding `CCn1nc(C)c2nnn(CC(=O)Nc3ccccc3)c(=O)c21`, the cytotoxicity at 10 µM amounted to 9.02%.
For the compound `O=C(CCn1ccc2ccccc21)Nc1ccnn1CC1CCOC1` (stereo unspecified), the cytotoxicity at 10 µM was 2.56%.
On to `CCCS(=O)(=O)NCc1ncc(C)c(OC)c1C`, for which the cytotoxicity at 10 µM is -12.9%.
On to `CCCNC(=O)NC(=O)CNC(C)(C)c1ccc2c(c1)OCO2`, for which the cytotoxicity at 10 µM is -12.7%.
The result for `CC(C)(C)n1nc(C2CC2)cc1C(=O)NC1CCN(CC(N)=O)CC1` reads -2.06%; that for `CSCC(CCO)NC(=O)Nc1cc(F)ccc1C` (stereo unspecified), -1.8%.
The result for `COCc1ccccc1C(=O)NS(=O)(=O)CCCC#N` reads 5.24%; that for `Cc1cc(C2CCCN(S(=O)(=O)N(C)C)C2)ccn1` (stereo unspecified), 21.4%; that for `COCC(NC(=O)c1cc[nH]n1)c1cccc(C(F)(F)F)c1` (stereo unspecified), -10.7%.
For `O=C(c1ccc(F)c(F)c1)N1CCCC(Nc2ccc(F)cc2)C1` (stereo unspecified), the cytotoxicity at 10 µM was -12.1%.
Regarding `Cn1cnnc1S(=O)(=O)C1CCN(C(=O)c2ccsc2)CC1`, the cytotoxicity at 10 µM was 6.81%.
Consider `O=C(c1cnccn1)N1C[C@@H](OCc2cccnc2)[C@H]2OCCC[C@H]21`, for which the cytotoxicity at 10 µM is -2.78%.
For `Cc1ccc(C(=O)N2CCc3ncc(Cn4cccn4)n3CC2)cn1`, the cytotoxicity at 10 µM worked out at 7.25%.
Consider `Cc1cc(CN2CC[C@H]3C[C@H](C)O[C@@H]3C2)no1`, for which the cytotoxicity at 10 µM was -1.42%.
Turning to `O=C(CC1CC1)N[C@@H]1CN(Cc2cccnc2)C[C@@H]2CCCO[C@@H]21`, the cytotoxicity at 10 µM was -0.995%.
The result for `Cc1cnn(CC2CCCN2Cc2cc(=O)n3cccc(C)c3n2)c1` (stereo unspecified) reads 0.442%; that for `Cc1nc2c(c(N3CCC(O)(CN4CCCC4)CC3)n1)CCNCC2`, -3.39%; that for `Cc1ccc(NCc2cc(C#N)ccc2F)cc1-n1nnnc1C`, -1.66%.
As to `CN1CCCc2cc(-c3cncn3CC(=O)NC(C)(C)C)ccc21`, the cytotoxicity at 10 µM was -28.9%.
The result for `Cc1cncc(C(=O)NCCSCc2cccs2)c1` reads -6.48%.
`COCCCN(Cc1ccncc1)C(=O)C1COc2ccccc2C1` (stereo unspecified): the cytotoxicity at 10 µM was 11.5%.
For `CSc1nccc(-c2cccc(-c3ccn(CC4COCCO4)n3)c2)n1` (stereo unspecified), the cytotoxicity at 10 µM is -7.92%.
The result for `O=C(CN1CCCC(c2ncc[nH]2)C1)NCC(F)(F)F` (stereo unspecified) reads 9.37%; that for `CCn1cnnc1CNC(=O)c1cc(Cl)ccc1I`, -5.98%; that for `CC(c1cccc(-c2nccn2CCc2cn[nH]c2)c1)N(C)C` (stereo unspecified), -4.83%.
`O=C(CCn1cccn1)N1CCC(C2CCN(c3ncccn3)CC2)C1` (stereo unspecified): the cytotoxicity at 10 µM stood at 5.33%.
In the case of `CCC1CN(CC(=O)NCCN2CCCC2)c2ccccc2S1` (stereo unspecified), the cytotoxicity at 10 µM was -13.1%.
For `CCC(NC(=O)COC)c1ccccc1OCC(=O)N1CCCC1` (stereo unspecified), the cytotoxicity at 10 µM was -6.39%.
For the compound `COc1ccc(N2CCN(C[C@@H](C)CO)CC2=O)cc1`, the cytotoxicity at 10 µM worked out at 1.99%.
Take `CCn1ccnc1-c1nccn1-c1ccccc1CN1CCOCC1`: the cytotoxicity at 10 µM came out at 14.1%.
Take `O=C(CCn1cc(Cl)cn1)Nc1ncccn1`: the cytotoxicity at 10 µM was -5.32%.
The result for `Cc1cc2c(C)cc(O)cc2c(=O)o1` reads 5.73%.
As to `CCOCc1ccc(CNc2cncc(-n3cccn3)n2)cc1`, the cytotoxicity at 10 µM is 20.8%.
As to `c1cnn(CC2CN(c3ncnc4sccc34)CCO2)c1` (stereo unspecified), the cytotoxicity at 10 µM turned out to be 25.1%.
The result for `CCSc1ncc(CN2C[C@@H]3CC[C@H]2CN(C2CCOCC2)C3)cn1` reads -6.38%; that for `Cc1cccc(NC(=O)Cc2cnc3n(C)c(=O)[nH]c(=O)n23)c1`, -5.17%; that for `C[C@]1(O)CN(Cc2ccc(C(=O)O)cc2)CC[C@@H]1Oc1cccc(F)c1`, -6.66%.
Regarding `Cc1cc2nc(SCC(=O)N3CCCC3)n(C(C)C)c(=O)c2[nH]1`, the cytotoxicity at 10 µM is -7.53%.
For the compound `COC1CCN(c2ccc(NC(=O)Cn3cccn3)cc2)CC1`, the cytotoxicity at 10 µM stood at 2.04%.
For `CC(Cn1cccn1)NC(=O)Nc1ccc(N(C)C)nc1` (stereo unspecified), the cytotoxicity at 10 µM turned out to be 14.4%.
The result for `C1CCC(CSc2nnnn2C2CC2)OC1` (stereo unspecified) reads 5.29%; that for `CCCc1cc(NC2CCc3nc(CC)nn3C2)n2ncnc2n1` (stereo unspecified), -16.3%.
In the case of `Cc1nc2c(c(NC3CC3)n1)CCN(C(=O)C1(C#N)CC1)CC2` it was -104%.
Take `O=S(=O)(NCc1ccccc1)N(Cc1ccccn1)CC1CCCO1` (stereo unspecified): the cytotoxicity at 10 µM worked out at 1.62%.
Turning to `CC(O)CC(C)(C)CNC(=O)NCc1cccc(-n2ccnc2)c1` (stereo unspecified), the cytotoxicity at 10 µM is -3.34%.
In the case of `CCOc1ccc(CN(CCOC)c2nc(C)nc3oc(C)nc23)cc1`, the cytotoxicity at 10 µM is -30.2%.
In the case of `Cn1cc(N2C(=O)CC[C@@H]3[C@H]2CCN3Cc2ccncc2)cn1`, the cytotoxicity at 10 µM is -8.85%.
In the case of `CC(=O)Nc1nc(C(=O)N2CCCC2c2ccccc2C)cs1` (stereo unspecified) it was -2.27%; in that of `c1ccc(C2(CNCc3cnc(N4CCOCC4)nc3)CC2)cc1`, -0.813%.
In the case of `O=C([C@H]1COC[C@H]2CN(CC3CCC3)C[C@H]21)N1CCOCC1`, the cytotoxicity at 10 µM amounted to 17.3%.
Turning to `Cc1cc(C)cc(N(C)S(=O)(=O)c2cc3c(c(C(=O)O)c2)OCCO3)c1`, the cytotoxicity at 10 µM was -4.02%.
For `O=C(c1ccccc1)N1CCO[C@@H]2CNC[C@@H]21`, the cytotoxicity at 10 µM was -100%.
Turning to `Cc1noc(C)c1CN(C)Cc1cnc(N2CCOCC2)nc1`, the cytotoxicity at 10 µM was -2.28%.
In the case of `CCc1nc(NS(=O)(=O)c2ccc(F)cc2C)no1` it was -10.9%; in that of `Cc1nn(C)cc1CC(C#N)C(=O)Nc1cccc(O)c1` (stereo unspecified), 2.8%; in that of `Cc1ncsc1C(=O)N1CCN(Cc2ccccc2)CC1C` (stereo unspecified), -161%.
Take `N#Cc1cnn(C(=O)COc2ccccc2F)c1N`: the cytotoxicity at 10 µM was 2.92%.
Take `CCOc1cc(=O)n2c(c1C(=O)OCc1ccc(C)cc1)CCCC2`: the cytotoxicity at 10 µM is 3.11%.
The result for `CN1CCCc2cc(CNC(=O)c3ccncc3)ccc21` reads 7.03%; that for `CCc1nccn1CCC(=O)N1CCCC1c1ccc(F)cc1` (stereo unspecified), 1.58%; that for `O=C1CCCN1CCc1noc(-c2ccc(Cl)cc2)n1`, 7.9%.
Consider `CNS(=O)(=O)c1cccc(C(C)NCc2nccn2C(C)C)c1` (stereo unspecified), for which the cytotoxicity at 10 µM was -12.6%.
As for `O=C(COc1ccccc1F)N1CCCCC1c1ccn2ccnc2n1` (stereo unspecified), the cytotoxicity at 10 µM was -8.52%.
Regarding `Cc1cnn(CC2CCCN2C(=O)c2ccc(OCC3CC3)nc2)c1` (stereo unspecified), the cytotoxicity at 10 µM is -9.86%.
For the compound `CC(NCc1ccccn1)c1cc2c(cc1Br)OCCO2` (stereo unspecified), the cytotoxicity at 10 µM was 2.65%.
In the case of `CSc1ccc(CN(C)C(=O)c2cc3c([nH]c2=O)CCCC3=O)cc1`, the cytotoxicity at 10 µM is -1.25%.
`COCCN1CCO[C@H]2CCN(C(=O)c3cccs3)CC[C@@H]21`: the cytotoxicity at 10 µM is -0.234%.
For `CC(=O)N1CCC(NC2(Cc3cc(CC(C)C)on3)COC2)CC1`, the cytotoxicity at 10 µM worked out at 2.8%.
For `O=C(NCc1ccc(-n2cncn2)nc1)c1ccc2c(c1)CCO2`, the cytotoxicity at 10 µM is -10.2%.
